Screens from PubChem.
APP 5UTR inh: APP translation inhibition. SH-SY5Y APP 5'UTR-luciferase reporter, luminescence. inhibition, % at 2 µM. actives 0.82% (n = 190,000);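 active = inhibition above a set limit, derived from the sample mean plus 3 SD, cut at about 45% in these data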
IEC-6 tox: IEC-6 cytotoxicity, counter-screen for KLF5 inhibitors | AID 1825 | inhibition, % at 5 µM | actives 0.78% (n = 290,000) | luminescence viability;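 also: 0% = plate median of test compound wells and 100% = cytotoxic reference compound wells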
Ba/F3 V617F tox: loss of viability in JAK2V617F-driven Ba/F3 cells | Ba/F3 EpoR-JAK2V617F viability, ATP luminescence | inhibition, % at 5.6 µM | actives 1.1% (n = 220,000) | AID 1446;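 active = inhibition above the campaign mean plus 3 SD over all tested compounds, cut at about 24% in these data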;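 also: cytokine-independent growth of Ba/F3 cells driven by EpoR plus mutant JAK2; 0% = DMSO-treated cells and 100% = JAK inhibitor I control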
BaF3 tox: counter-screen for JAK2V617F inhibitors: parental Ba/F3 viability inhibitors | CellTiter-Glo ATP luminescence | inhibition, % at 5.6 µM | actives 1.1% (n = 220,000);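 active = inhibition above a per-campaign cutoff, the mean inhibition of all tested compounds plus 3 SD, cut at about 27% in these data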;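 also: 0% = DMSO wells and 100% = JAK Inhibitor I control wells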
MT stabilize HCS: microtubule stabilization, imaging screen; HeLa tubulin immunostaining HCS, 24 h; share of cells brighter than vehicle mean+2SD; % tubulin-high responders, % at 10 µM; actives 0.83% (n = 200,000); AID 2205;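 active = plate Z-score above 3 for both tubulin-high and condensed-nucleus cell shares, with cell loss under 80%, at 10 µM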;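 also: anti alpha tubulin signal scored within the nucleus-defined area of each cell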
b-catenin transl: beta-catenin nuclear translocation modulation | actives 0.3% (n = 190,000) | nuclear translocation activity, % at 5 µM | HeLa beta-catenin nuclear translocation, immunofluorescence imaging;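 active = nuclear translocation activity above 50% at 5 µM, with a well cell count of 50 or more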;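 also: per-cell ratio of nuclear to cytoplasmic median beta-catenin stain intensity; plate controls were DMSO negative control for no effect and GSK-3 inhibitor IX positive control for full effect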
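System: Human HeLa cells, endogenous beta-catenin | Compound dosing: 5 µM primary, 0.02–20 µM confirmation | Timing: 24 h compound exposure at 37°C, 5% CO2 | Measured by: Fluorescence imaging of beta-catenin antibody stain plus DAPI | Read-out basis: % activation of per-cell nuclear versus cytoplasmic median beta-catenin signal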
IEC-6 tox confirm: confirmation of cytotoxic compounds in rat IEC-6 intestinal epithelial cells; shares compounds with IEC-6 tox; IEC-6 rat intestinal epithelial viability, luminescence; inhibition, % at 5 µM; actives 63% (n = 1,900); AID 1907;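 also: 0% = vehicle and 100% = reference cytotoxic drug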
* = called active by the depositor; ? = inconclusive; · = no result shown. This is a sample that favours compounds with a hit; in the whole collection about 2.2% have one here. Rule as the data show it, unless noted: active = inhibition above about 22%; inactive = the rest.

SMILES	APP 5UTR inh	IEC-6 tox	Ba/F3 V617F tox	BaF3 tox	MT stabilize HCS	b-catenin transl	IEC-6 tox confirm
CCN1/C(=C/C=C/c2oc3ccc(-c4ccccc4)cc3[n+]2CC)Oc2ccc(-c3ccccc3)cc21	74*	61*	100*	78*	65	?	5
CCOC(=O)Cc1csc(NC(=O)CCSc2ccccc2)n1	8	3	2	2	6	-6	·
CC(=O)c1ccc(NC(=O)Nc2cccc3ccccc23)cc1	·	4	·	·	·	·	·
Cc1ccc(C)c(C2NC(=O)c3ccccc3N2)c1 (centres undefined)	·	63*	42*	39*	·	64*	51*
Cc1nc2ncccn2c1-c1csc(Nc2ccc(O)cc2)n1	13	25*	82*	77*	4	12	7
Cc1nc2c3cc(Cl)ccc3n(CCN3CCCCC3)c2s1	12	41*	16	36*	24*	97*	17
CN(C)CCC#CC(O)(c1ccccc1)c1ccccc1	2	-8	0	9	3	0	·
COc1cc([N+](=O)[O-])cc(/C=N/NC(=O)c2ccc(C)nc2)c1O	2	2	-1	6	5	0	·
COc1ccc(NC(=O)CSc2nnc(NC(=O)C3CCC3)s2)c(OC)c1	·	-2	·	·	·	·	·
O=C(Nc1ccc(N2CCN(Cc3ccccc3F)CC2)cc1)c1ccc([N+](=O)[O-])o1	·	72*	·	·	·	·	33*
Cc1cc(OC(C)C(=O)N2CCN(c3ccc(F)cc3)CC2)c2c(C)cc(=O)oc2c1 (centres undefined)	·	-5	·	·	·	·	·
Cc1cccc(/C=N/N2CCN(c3ccccc3)CC2)c1	-27	0	0	-1	4	0	·
COCCOC(=O)c1[nH]c2c(c1C)C(=O)CC(c1cc(OC)ccc1OC)C2 (centres undefined)	-12	3	-6	-1	4	1	·
C#CC(=O)N(c1cc(OC)ccc1OC)C(C(=O)NC1CCCC1)c1cccs1 (centres undefined)	11	101*	102*	104*	3	46	95*
CC(=O)c1ccc(NC(=O)NC2CCCCCCC2)cc1	·	8	·	·	·	·	·
O=c1c2ccccc2[nH]c(=S)n1CCCN1CCN(c2ccccc2)CC1	·	34*	·	·	·	·	18
Cc1ccc(C(=O)C(C)OC(=O)c2ccccc2[N+](=O)[O-])cc1 (centres undefined)	-173	1	3	-1	4	·	·
COc1ccccc1N1CCN(C(=O)C2c3ccccc3Oc3ccccc32)CC1	87*	82*	83*	78*	26*	95*	57*
Cc1ccc(C(=O)NCC(=O)OCC(=O)/C=C2\N(C)c3ccccc3C2(C)C)cc1C	8	-3	-2	5	4	0	·
O=C(N/N=C/c1ccc2c(c1)OCO2)c1cccc(NC(=O)c2ccccc2Cl)c1	·	36*	·	·	·	·	9
CN1CCN(Cc2nc3ccccc3c(=O)n2Cc2nc(-c3cccc([N+](=O)[O-])c3)cs2)CC1	-6	13	13	-3	3	-3	·
COc1cc2c(cc1OC)CN(C(=O)c1cccs1)CC2	-16	3	-1	5	3	-2	·
O=C(Nc1nc(-c2ccccn2)cs1)C1CCCC1	-24	25*	-5	0	3	-3	-1
Cc1cc(C(=O)N/N=C/c2ccc3c(c2)OCO3)c2ccccc2n1	·	39*	56*	52*	·	2	35*
COc1ccc(Nc2nc(-c3ccncc3)nc3ccccc23)cc1	·	30*	·	·	·	·	19
SMILES	APP 5UTR inh	IEC-6 tox	Ba/F3 V617F tox	BaF3 tox	MT stabilize HCS	b-catenin transl	IEC-6 tox confirm
COc1ccc(Cl)cc1NC(=S)NC1CCCC1	·	-1	·	·	·	·	·
Cc1ccc(Nc2nc(-c3c(C)nc4ccccn34)cs2)cc1	96*	94*	94*	92*	17*	112*	79*
COc1cccc(C2C3=C(Nc4[nH]n(-c5ccccc5)c(=O)c42)c2ccccc2C3=O)c1 (centres undefined)	12	2	-1	5	2	0	·
CCOc1cc(S(=O)(=O)NCc2ccncc2)ccc1Cl	2	24*	64*	84*	5	-1	20
COc1cccc(C(=O)Nc2ccc(S(=O)(=O)N3CCN(C)CC3)cc2)c1	·	-4	·	·	·	·	·
CC(=O)c1ccc(OCc2cc(C(=O)N(C)C(C)c3nccs3)no2)cc1 (centres undefined)	·	3	·	·	·	·	·
Cc1cccc(N2CCN(S(=O)(=O)c3cc(-c4cc(C)no4)ccc3C)CC2C)c1 (centres undefined)	·	50*	·	·	·	·	32*
